Reference: article PMC2246419 (EMBO Reports, 2008)

Key:
[1] = system: PKB Ser 473 phosphorylation in NIH3T3 cells; assay: Western blot of serum-stimulated PKB Ser 473 phosphorylation; format: cell-based, mouse
ecotropic MLV retrovirus = assay: Viral production assay; format: cell-based, human; conditions: 800 nM, TEFLY Mo producer cells
type Iα PtdInsP kinase = assay: In vitro lipid kinase assay, type Iα PtdInsP kinase; format: biochemical, mouse
NIH3T3 cells [2] = assay: Cell division and growth curves; format: cell-based, mouse; conditions: 800 nM
NIH3T3 cells [3] = assay: In vivo measurement of phosphoinositide levels in 32P-labelled cells; format: cell-based, mouse; conditions: 800 nM
type IIγ PtdInsP kinase = target: T1, type IIγ PtdInsP kinase (Homo sapiens, UniProt Q8TBX8); assay: In vitro lipid kinase assay, type IIγ PtdInsP kinase; format: biochemical; conditions: even at 10 μM; data not shown
T1 sequence (Q8TBX8 1-421): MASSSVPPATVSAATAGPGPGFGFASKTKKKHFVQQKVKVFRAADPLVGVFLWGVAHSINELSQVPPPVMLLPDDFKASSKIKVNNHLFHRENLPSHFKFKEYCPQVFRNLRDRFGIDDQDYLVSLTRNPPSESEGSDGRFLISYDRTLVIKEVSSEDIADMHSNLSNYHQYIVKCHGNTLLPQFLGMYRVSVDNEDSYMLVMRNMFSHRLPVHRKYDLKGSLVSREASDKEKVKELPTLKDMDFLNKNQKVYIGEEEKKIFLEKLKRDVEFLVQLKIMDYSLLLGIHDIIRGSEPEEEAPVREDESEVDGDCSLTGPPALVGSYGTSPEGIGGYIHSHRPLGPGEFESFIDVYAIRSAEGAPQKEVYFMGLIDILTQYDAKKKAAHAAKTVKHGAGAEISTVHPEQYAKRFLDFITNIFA

p110α = p110α (Bos taurus, UniProt P32871); assay: In vitro lipid kinase assay, GST-p110α; format: biochemical
Sequence of p110α (P32871 whole entry): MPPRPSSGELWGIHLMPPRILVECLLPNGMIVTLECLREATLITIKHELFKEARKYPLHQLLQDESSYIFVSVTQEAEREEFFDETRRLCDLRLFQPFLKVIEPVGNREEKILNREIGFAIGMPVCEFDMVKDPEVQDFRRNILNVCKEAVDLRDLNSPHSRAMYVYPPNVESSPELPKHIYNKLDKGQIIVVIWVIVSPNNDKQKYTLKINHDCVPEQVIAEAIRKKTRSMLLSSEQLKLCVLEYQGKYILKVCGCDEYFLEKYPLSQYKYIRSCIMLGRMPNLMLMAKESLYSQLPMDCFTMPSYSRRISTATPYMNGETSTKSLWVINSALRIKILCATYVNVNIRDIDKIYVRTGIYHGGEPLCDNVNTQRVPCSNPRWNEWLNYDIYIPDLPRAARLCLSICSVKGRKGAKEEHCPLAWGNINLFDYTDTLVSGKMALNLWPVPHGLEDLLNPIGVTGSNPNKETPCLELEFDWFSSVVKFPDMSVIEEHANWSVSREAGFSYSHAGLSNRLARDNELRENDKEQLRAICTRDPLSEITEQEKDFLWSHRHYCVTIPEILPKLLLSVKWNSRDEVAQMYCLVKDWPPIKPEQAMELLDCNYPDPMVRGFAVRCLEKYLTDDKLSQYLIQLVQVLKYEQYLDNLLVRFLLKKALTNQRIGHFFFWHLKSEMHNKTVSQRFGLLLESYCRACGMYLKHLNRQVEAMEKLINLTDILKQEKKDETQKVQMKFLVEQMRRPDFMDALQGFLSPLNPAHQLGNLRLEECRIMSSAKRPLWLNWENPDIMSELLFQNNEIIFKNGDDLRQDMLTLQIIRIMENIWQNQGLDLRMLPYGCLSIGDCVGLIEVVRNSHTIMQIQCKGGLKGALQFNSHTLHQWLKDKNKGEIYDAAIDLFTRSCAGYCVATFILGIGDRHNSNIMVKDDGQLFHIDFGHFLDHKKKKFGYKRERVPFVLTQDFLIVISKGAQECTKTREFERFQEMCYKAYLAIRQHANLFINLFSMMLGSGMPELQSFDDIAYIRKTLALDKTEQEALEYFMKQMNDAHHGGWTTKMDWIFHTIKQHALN

NIH3T3 cells [4] = assay: Lysotracker staining of swollen vesicles; format: cell-based, mouse; conditions: 800 nM 3 h, Lysotracker Red DND-99
Summary of the method: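 NIH3T3 cells were exposed to test compound at 800 nM for 3 h. Lysotracker Red DND-99 (100 nM) was added to the medium for the final 0.5 h, and the acidotropic dye was imaged in the enlarged vesicles.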

Structure (SMILES) | Effect on serum-stimulated phosphorylation of PKB ([1]; increasing concentrations) | Reduction of virus released into the medium (ecotropic MLV retrovirus) [%] | type Iα PtdInsP kinase IC50 fold greater than against PIKfyve (type Iα PtdInsP kinase) | IC50 (type Iα PtdInsP kinase; read-out: type Iα PtdInsP kinase IC50, mouse enzyme, data not shown) [µM] | Effect on cell division (NIH3T3 cells [2]) | Decrease of PtdIns(3,5)P2 production (NIH3T3 cells [3]) [%] | Decrease of PtdIns(4,5)P2 (NIH3T3 cells [3]) | Effect on all other phosphoinositides identified (NIH3T3 cells [3]) | Inhibition of type IIγ PtdInsP kinase (type IIγ PtdInsP kinase) | Effect on PKB Ser 473 phosphorylation ([1]; 800 nM) | IC50 (p110α; p110α IC50, 50 μM ATP, 100 μM PtdIns substrate) [µM] | p110α IC50 fold higher than for PIKfyve (p110α; same assay conditions) [fold] | Acidification of swollen vesicles (NIH3T3 cells [4])
Oc1cccc(-c2nc(N3CCOCC3)c3oc4ncccc4c3n2)c1 [YM211103] | decreased |  |  |  |  |  |  |  |  |  |  |  | 
Nc1ccc(C(=O)Nc2cccc(-c3nc(N4CCOCC4)c4oc5ncccc5c4n3)c2)cn1 [YM201636] |  | 80 | around 100 fold | > 2 | does not inhibit cell division | 80 | around 20% | remained largely unaltered | did not inhibit | no influence | 3 | ~100 | poorly acidified
